Measurements taken from ChEMBL document CHEMBL4196069 (Eur J Med Chem, 2018).

Tests used:
HL-60 = assay: Antiproliferative activity against human HL60 cells after 72 hrs by MTT assay; type: functional, cell-based; details: HL-60, 72 h
Summary of the method: (§1)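 Cells pre-incubated 24 h at 37 °C in humidified 5% CO2, then exposed to compounds for 72 h. MTT (5 mg/mL) was added for 4 h, formazan was dissolved in DMSO, and OD was read at 570 nm. Vehicle control was 0.1% DMSO. IC50 was calculated from inhibition ratios as the mean ± SD of three independent experiments.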

PC-3 = assay: Antiproliferative activity against human PC3 cells after 72 hrs by MTT assay; type: functional, cell-based; details: PC-3, 72 h; summary of the method: as §1
Bel-7402 = assay: Antiproliferative activity against human Bel7402 cells after 72 hrs by MTT assay; type: functional, cell-based; details: Bel-7402, 72 h; summary of the method: as §1
Bel7402/5-FU = assay: Antiproliferative activity against human Bel7402/5-FU cells after 72 hrs by MTT assay; type: functional, cell-based; summary of the method: as §1
L02 = assay: Antiproliferative activity against human LO2 cells after 72 hrs by MTT assay; type: cell-based; details: L02, 72 h; summary of the method: as §1
[1] = Selectivity index, ratio of IC50 for human LO2 cells to IC50 for human Bel7402 cells; type: toxicity; details: LO2 cells versus Bel7402 cells, read-out: Ratio IC50
Summary of the method: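 Selectivity index = IC50(L-O2)/IC50(Bel-7402), both IC50s from the 72 h MTT assay (mean of three independent experiments).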

Structure (SMILES): C[C@H]1CCC/C=C/[C@@H]2C[C@H](OC(=O)c3ccc(N(CCCl)CCCl)cc3)C[C@H]2[C@H](O)/C=C/C(=O)O1
- IC50 (HL-60): 8.25 µM
- IC50 (PC-3): 10.6 µM
- IC50 (Bel-7402): 1.45 µM
- IC50 (Bel7402/5-FU): 4.05 µM
- IC50 (L02): 9.51 µM
- selectivity ratio [1]: 6.6

Structure (SMILES): C[C@H]1CCC/C=C/[C@@H]2C[C@H](O)C[C@H]2[C@H](O)/C=C/C(=O)O1 [BREFELDIN A]
- IC50 (HL-60): 0.025 µM
- IC50 (Bel-7402): 0.024 µM
- IC50 (Bel7402/5-FU): 0.82 µM
- IC50 (L02): < 0.001 µM

Structure (SMILES): C[C@H]1CCC/C=C/[C@@H]2C[C@H](OC(=O)c3ccc(N(CCCl)CCCl)cc3)C[C@H]2[C@H](OC(=O)c2ccc(N(CCCl)CCCl)cc2)/C=C/C(=O)O1
- IC50 (HL-60): 9.31 µM
- IC50 (PC-3): 18.5 µM
- IC50 (Bel-7402): 6.3 µM
- IC50 (Bel7402/5-FU): 15.3 µM
- IC50 (L02): 17.3 µM
- selectivity ratio [1]: 2.7

Structure (SMILES): COC(=O)[C@H](Cc1ccc(N(CCCl)CCCl)cc1)NC(=O)CCC(=O)O[C@@H]1C[C@@H]2[C@H](/C=C/CCC[C@H](C)OC(=O)/C=C/[C@H]2OC(=O)CCC(=O)N[C@@H](Cc2ccc(N(CCCl)CCCl)cc2)C(=O)OC)C1
- IC50 (HL-60): 9.37 µM
- IC50 (PC-3): 32.5 µM
- IC50 (Bel-7402): 4.85 µM
- IC50 (Bel7402/5-FU): 7.47 µM
- IC50 (L02): 29.9 µM
- selectivity ratio [1]: 6.2

Structure (SMILES): COC(=O)[C@H](Cc1ccc(N(CCCl)CCCl)cc1)NC(=O)CCC(=O)O[C@@H]1C[C@H]2[C@H](O)/C=C/C(=O)O[C@@H](C)CCC/C=C/[C@@H]2C1
- IC50 (HL-60): 14.4 µM
- IC50 (PC-3): 17.6 µM
- IC50 (Bel-7402): 1.49 µM
- IC50 (Bel7402/5-FU): 3.05 µM
- IC50 (L02): 4.57 µM
- selectivity ratio [1]: 3.1

Structure (SMILES): C[C@H]1CCC/C=C/[C@@H]2C[C@H](O)C[C@H]2[C@H](OC(=O)CCCc2ccc(N(CCCl)CCCl)cc2)/C=C/C(=O)O1
- IC50 (HL-60): 12.6 µM
- IC50 (PC-3): 1.37 µM
- IC50 (Bel-7402): 1.93 µM
- IC50 (Bel7402/5-FU): 8.35 µM
- IC50 (L02): 29.6 µM
- selectivity ratio [1]: 15.3

Structure (SMILES): O=c1[nH]cc(F)c(=O)[nH]1 [FLUOROURACIL]
- IC50 (HL-60): 2.37 µM
- IC50 (PC-3): 23.9 µM
- IC50 (Bel-7402): 18.5 µM
- IC50 (Bel7402/5-FU): > 80 µM

Structure (SMILES): O=C(O)CCCc1ccc(N(CCCl)CCCl)cc1 [CHLORAMBUCIL]
- IC50 (HL-60): 11.6 µM
- IC50 (PC-3): 40.4 µM
- IC50 (Bel-7402): > 80 µM
- IC50 (Bel7402/5-FU): > 80 µM
- IC50 (L02): > 80 µM

Structure (SMILES): C[C@H]1CCC/C=C/[C@@H]2C[C@H](OC(=O)CCCc3ccc(N(CCCl)CCCl)cc3)C[C@H]2[C@H](O)/C=C/C(=O)O1
- IC50 (HL-60): 34.7 µM
- IC50 (PC-3): 6.84 µM
- IC50 (Bel-7402): 4.86 µM
- IC50 (Bel7402/5-FU): 13.8 µM
- IC50 (L02): 15.5 µM
- selectivity ratio [1]: 3.2

Structure (SMILES): COC(=O)[C@H](Cc1ccc(N(CCCl)CCCl)cc1)NC(=O)CCC(=O)O[C@@H]1/C=C/C(=O)O[C@@H](C)CCC/C=C/[C@@H]2C[C@H](O)C[C@H]21
- IC50 (HL-60): 1.52 µM
- IC50 (PC-3): 14.5 µM
- IC50 (Bel-7402): 1.37 µM
- IC50 (Bel7402/5-FU): 4.6 µM
- IC50 (L02): 5.16 µM
- selectivity ratio [1]: 3.8

Structure (SMILES): COC(=O)[C@H](Cc1ccc(N(CCCl)CCCl)cc1)NC(=O)CCC(=O)O
- IC50 (HL-60): 6.02 µM
- IC50 (PC-3): > 80 µM
- IC50 (Bel-7402): 23.9 µM
- IC50 (Bel7402/5-FU): > 80 µM
- IC50 (L02): 32.9 µM
- selectivity ratio [1]: 1.37

Structure (SMILES): C[C@H]1CCC/C=C/[C@@H]2C[C@H](OC(=O)CCCc3ccc(N(CCCl)CCCl)cc3)C[C@H]2[C@H](OC(=O)CCCc2ccc(N(CCCl)CCCl)cc2)/C=C/C(=O)O1
- IC50 (HL-60): 67.4 µM
- IC50 (PC-3): 20.4 µM
- IC50 (Bel-7402): 7.25 µM
- IC50 (Bel7402/5-FU): 15.6 µM
- IC50 (L02): 19.5 µM
- selectivity ratio [1]: 2.7
